Measurements reported in ChEMBL document CHEMBL4325902, “Design, synthesis and biological evaluation of novel, orally bioavailable pyrimidine-fused heterocycles as influenza PB2 inhibitors” (Eur J Med Chem, 2019).

Tests used:
[1] = Cytotoxicity against MDCK cells assessed as reduction in cell viability after 5 days by CCK-8 assay; type: cell-based, Canis lupus familiaris; settings: dog
In short: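 MDCK cells seeded at 2×10^3 per well and grown overnight at 37°C, 5% CO2. Diluted compound (0.5% DMSO final) added without virus, then 5 days at 37°C. Viability read by CCK-8. CC50 is the concentration cutting viability to 50% of control, from a dose-response fit.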

[2] = Half life in human liver microsomes at 1 uM preincubated for 10 mins followed by NADPH addition measured up to 60 mins by LC/MS/MS analysis; type: ADME, Microsome
In short: (§1)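 Test compound at 1 µM with 0.5 mg/mL liver microsomal protein (CD-1 mouse, SD rat or human) in 100 mM potassium phosphate, pH 7.4. Preincubated 10 min at 37°C, then started with NADPH (1 mM generating system). Sampled at 0–60 min and stopped with cold acetonitrile containing internal standards. Compound loss gave T1/2. A no-NADPH control ran 60 min.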

[3] = Half life in Sprague-Dawley rat liver microsomes at 1 uM preincubated for 10 mins followed by NADPH addition measured up to 60 mins by LC/MS/MS analysis; type: ADME, Microsome; in short: as §1
[4] = Half life in CD-1 mouse liver microsomes at 1 uM preincubated for 10 mins followed by NADPH addition measured up to 60 mins by LC/MS/MS analysis; type: ADME, Microsome; in short: as §1
[5] = Clearance in CD-1 mouse at 0.5 mg/kg, iv; type: ADME, organism-based; settings: in vivo
In short: (§2)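 Male CD-1 mice, n=3 per dose, values are cohort means. Cassette PK: 0.5 mg/kg iv and 1 mg/kg po, both in 20% Solutol in water. Reported parameters are clearance, T1/2, Vd, AUC, Cmax, Tmax and %F.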

[6] = Half life in CD-1 mouse at 0.5 mg/kg, iv; type: ADME, organism-based; settings: in vivo; in short: as §2
[7] = Volume of distribution in CD-1 mouse at 0.5 mg/kg, iv; type: ADME, organism-based; settings: in vivo; in short: as §2
[8] = AUC in CD-1 mouse at 0.5 mg/kg, iv; type: ADME, organism-based; settings: in vivo; in short: as §2
[9] = Cmax in CD-1 mouse at 1 mg/kg, po; type: ADME, organism-based; design: dose 1 mg/kg, route oral; settings: in vivo; in short: as §2
[10] = Tmax in CD-1 mouse at 1 mg/kg, po; type: ADME, organism-based; settings: in vivo; in short: as §2
[11] = AUC in CD-1 mouse at 1 mg/kg, po; type: ADME, organism-based; settings: in vivo; in short: as §2
[12] = Oral bioavailability in CD-1 mouse at 1 mg/kg; type: ADME, organism-based; settings: in vivo; in short: as §2
[13] = Clearance in CD-1 mouse at 1 mg/kg, iv; type: ADME, organism-based; settings: in vivo
In short: (§3)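 Male CD-1 mice, n=3 per dose, values are cohort means. Dosed 1 mg/kg iv and 10 mg/kg po, each in 20% Solutol in water. Reported parameters are Cl, T1/2, Vd, AUC, Cmax, Tmax and %F.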

[14] = Half life in CD-1 mouse at 1 mg/kg, iv; type: ADME, organism-based; settings: in vivo; in short: as §3
[15] = Volume of distribution in CD-1 mouse at 1 mg/kg, iv; type: ADME, organism-based; settings: in vivo; in short: as §3
[16] = AUC in CD-1 mouse at 1 mg/kg, iv; type: ADME, organism-based; settings: in vivo; in short: as §3
[17] = Cmax in CD-1 mouse at 10 mg/kg, po; type: ADME, organism-based; design: dose 10 mg/kg, route oral; settings: in vivo; in short: as §3
[18] = Tmax in CD-1 mouse at 10 mg/kg, po; type: ADME, organism-based; settings: in vivo; in short: as §3
[19] = AUC in CD-1 mouse at 10 mg/kg, po; type: ADME, organism-based; settings: in vivo; in short: as §3
[20] = Oral bioavailability in CD-1 mouse at 10 mg/kg; type: ADME, organism-based; settings: in vivo; in short: as §3

O=C(O)[C@H]1C2CCC(CC2)[C@@H]1Nc1nc(-c2n[nH]c3ncc(F)cc23)nc2ccsc12
CC50 at 120 h [1]: 0.2 µM
half-life at 1 µM [2]: 1.28 h
half-life at 1 µM [3]: 1.22 h
half-life at 1 µM [4]: 0.683 h

O=C(O)[C@H]1C2CCC(CC2)[C@@H]1Nc1nc(-c2c[nH]c3ncc(F)cc23)nc2scnc12
CC50 at 120 h [1]: 1.5 µM

N#Cc1csc2c(N[C@H]3C4CCC(CC4)[C@@H]3C(=O)O)nc(-c3c[nH]c4ncc(F)cc34)nc12
CC50 at 120 h [1]: 0.7 µM

O=C(O)[C@H]1C2CCC(CC2)[C@@H]1Nc1nc(-n2ccc3ncc(F)cc32)ncc1F
CC50 at 120 h [1]: 1.1 µM

Cn1cc(F)c2c(N[C@H]3C4CCC(CC4)[C@@H]3C(=O)O)nc(-c3c[nH]c4ncc(F)cc34)nc21
CC50 at 120 h [1]: 0.6 µM

O=C(O)[C@H]1C2CCC(CC2)[C@@H]1Nc1nc(-c2c[nH]c3ncc(F)cc23)nc2cccc(F)c12
CC50 at 120 h [1]: 1.8 µM

O=C(O)[C@H]1C2CCC(CC2)[C@@H]1Nc1nc(-c2c[nH]c3ncc(F)cc23)nc2ccsc12
CC50 at 120 h [1]: 1.5 µM
half-life at 1 µM [2]: 0.828 h
half-life at 1 µM [3]: 0.87 h
half-life at 1 µM [4]: 0.808 h
clearance [5]: 18.9 mL/min/kg
half-life [6]: 2 h
Vd [7]: 2.4 L/kg
AUC [8]: 1.01 µM·h
Cmax [9]: 172 nM
Tmax [10]: 0.4 h
AUC [11]: 0.69 µM·h
bioavailability [12]: 37%

O=C(O)[C@H]1C2CCC(CC2)[C@@H]1Nc1nc(-c2c[nH]c3ncc(F)cc23)nc2ccoc12
CC50 at 120 h [1]: 6.2 µM

O=C(O)[C@H]1C2CCC(CC2)[C@@H]1Nc1nc(-c2c[nH]c3ncc(F)cc23)nc2c1CSC2
CC50 at 120 h [1]: 4.4 µM

O=C(O)[C@H]1C2CCC(CC2)[C@@H]1Nc1nc(-c2c[nH]c3ncc(F)cc23)nc2c1CCC2
CC50 at 120 h [1]: 10 µM

O=C(O)[C@H]1C2CCC(CC2)[C@@H]1Nc1nc(-c2c[nH]c3ncc(F)cc23)nc2c1CCS2
CC50 at 120 h [1]: 5.6 µM

O=C(O)[C@H]1C2CCC(CC2)[C@@H]1Nc1nc(-c2n[nH]c3ncc(F)cc23)nc2c1SCC2
CC50 at 120 h [1]: 4.9 µM
half-life at 1 µM [2]: > 2.42 h
half-life at 1 µM [3]: > 2.42 h
half-life at 1 µM [4]: 1.71 h
clearance [13]: 1.3 mL/min/kg
half-life [14]: 3 h
Vd [15]: 0.2 L/kg
AUC [16]: 28.7 µM·h
Cmax [17]: 32600 nM
Tmax [18]: 0.67 h
AUC [19]: 152 µM·h
bioavailability [20]: 57%

O=C(O)[C@H]1C2CCC(CC2)[C@@H]1Nc1nc(-c2c[nH]c3ccc(F)cc23)ncc1F
CC50 at 120 h [1]: 10 µM

O=C(O)[C@H]1C2CCC(CC2)[C@@H]1Nc1nc(-c2c[nH]c3ncc(F)cc23)nc2cccnc12
CC50 at 120 h [1]: 7 µM

O=C(O)[C@H]1C2CCC(CC2)[C@@H]1Nc1nc(-c2c[nH]c3ncc(F)cc23)nc2c1CS(=O)(=O)C2
CC50 at 120 h [1]: > 50 µM

Cc1cnc2c(N[C@H]3C4CCC(CC4)[C@@H]3C(=O)O)nc(-c3c[nH]c4ncc(F)cc34)nc2c1
CC50 at 120 h [1]: 4.9 µM

O=C(O)[C@H]1C2CCC(CC2)[C@@H]1Nc1nc(-c2c[nH]c3ncc(F)cc23)nc2cc(F)cnc12
CC50 at 120 h [1]: 1.4 µM

O=C(O)[C@H]1C2CCC(CC2)[C@@H]1Nc1nc(-c2c[nH]c3ncc(F)cc23)nc2c1CCCC2
CC50 at 120 h [1]: > 50 µM

O=C(O)[C@H]1C2CCC(CC2)[C@@H]1Nc1nc(-c2c[nH]c3ncc(F)cc23)nc2[nH]ccc12
CC50 at 120 h [1]: 15 µM

Cc1cccc2nc(-c3c[nH]c4ncc(F)cc34)nc(N[C@H]3C4CCC(CC4)[C@@H]3C(=O)O)c12
CC50 at 120 h [1]: 4.7 µM

O=C(O)[C@H]1C2CCC(CC2)[C@@H]1Nc1nc(-c2c[nH]c3ncc(F)cc23)nc2c1S(=O)(=O)CC2
CC50 at 120 h [1]: > 50 µM

O=C(O)[C@H]1C2CCC(CC2)[C@@H]1N1CCOc2cnc(-c3c[nH]c4ncc(F)cc34)nc21
CC50 at 120 h [1]: > 50 µM

O=C(O)[C@H]1C2CCC(CC2)[C@@H]1Nc1nc(-c2c[nH]c3ncc(F)cc23)nc2cscc12
CC50 at 120 h [1]: > 50 µM
clearance [5]: 73.7 mL/min/kg
half-life [6]: 1.3 h
Vd [7]: 5.7 L/kg
AUC [8]: 0.252 µM·h
Cmax [9]: 29.2 nM
Tmax [10]: 0.33 h
AUC [11]: 0.0488 µM·h
bioavailability [12]: 10%

Cc1cccc2nc(N[C@H]3C4CCC(CC4)[C@@H]3C(=O)O)nc(-c3c[nH]c4ncc(F)cc34)c12
CC50 at 120 h [1]: 2.1 µM

O=C(O)[C@H]1C2CCC(CC2)[C@@H]1n1ccc2cnc(-c3c[nH]c4ncc(F)cc34)nc21
CC50 at 120 h [1]: 4 µM

O=C(O)[C@H]1C2CCC(CC2)[C@@H]1Nc1nc(-c2c[nH]c3ncc(F)cc23)nc2cc(C(F)F)sc12
CC50 at 120 h [1]: 3.3 µM

O=C(O)[C@H]1C2CCC(CC2)[C@@H]1Nc1nc(-c2c[nH]c3ncc(F)cc23)nc2nccnc12
CC50 at 120 h [1]: 46 µM

O=C(O)[C@H]1C2CCC(CC2)[C@@H]1Nc1nc(-c2c[nH]c3ncc(F)cc23)nc2sccc12
CC50 at 120 h [1]: 0.6 µM
half-life at 1 µM [2]: 1.74 h
half-life at 1 µM [3]: 1.52 h
half-life at 1 µM [4]: 1.02 h
Cmax [9]: 509 nM
Tmax [10]: 0.83 h
AUC [11]: 1.35 µM·h

O=C(O)[C@H]1C2CCC(CC2)[C@@H]1Nc1nc(-c2c[nH]c3ncc(F)cc23)nc2c1SCC2
CC50 at 120 h [1]: 4.5 µM
half-life at 1 µM [2]: 1.66 h
half-life at 1 µM [3]: 1.92 h
half-life at 1 µM [4]: 0.855 h
clearance [13]: 13.8 mL/min/kg
half-life [14]: 2.3 h
Vd [15]: 2.3 L/kg
AUC [16]: 2.79 µM·h
Cmax [17]: 15000 nM
Tmax [18]: 0.25 h
AUC [19]: 19.5 µM·h
bioavailability [20]: 71%

N#Cc1cn([C@H]2C3CCC(CC3)[C@@H]2C(=O)O)c2nc(-c3c[nH]c4ncc(F)cc34)ncc12
CC50 at 120 h [1]: 5.4 µM

O=C(O)[C@H]1C2CCC(CC2)[C@@H]1n1cnc2cnc(-c3c[nH]c4ncc(F)cc34)nc21
CC50 at 120 h [1]: 21.7 µM

O=C(O)[C@H]1C2CCC(CC2)[C@@H]1Nc1nc(-c2n[nH]c3ncc(F)cc23)nc2sccc12
CC50 at 120 h [1]: 2.7 µM
half-life at 1 µM [2]: 1.18 h
half-life at 1 µM [3]: 1.08 h
half-life at 1 µM [4]: 0.55 h

O=C(O)[C@H]1C2CCC(CC2)[C@@H]1Nc1nc(-c2c[nH]c3ncc(F)cc23)ncc1F [PIMODIVIR]
CC50 at 120 h [1]: 12 µM
half-life at 1 µM [2]: > 2.42 h
half-life at 1 µM [3]: > 2.42 h
half-life at 1 µM [4]: > 2.42 h
clearance [13]: 30.9 mL/min/kg
half-life [14]: 1.9 h
Vd [15]: 7.1 L/kg
AUC [16]: 1.36 µM·h
Cmax [17]: 2050 nM
Tmax [18]: 2.5 h
AUC [19]: 13.4 µM·h
bioavailability [20]: 100%
